Results collected from several papers.
Organism: Mycolicibacterium smegmatis
Effect on: microbial growth

SMILES | assay | test system | setting | endpoint | result
CCCCOc1ccc(-c2c[nH]c(N)n2)cc1 | – | ATCC700084 MC^2155 | 48 h | MIC | > 200 µM
Cc1ccc(-n2cc(CN3CCN(C(=O)c4c(C)nc5sc6ccccc6n45)CC3)nn2)cc1C | – | – | 72 h | IC50 | 5.7 µM
Cc1cc(N)c2ccccc2[n+]1CCCCCCCCCC[n+]1c(C)cc(N)c2ccccc21 | disc diffusion | – | 50 µg/disc | inhibition zone | 18 mm
CC(C)=CCC/C(C)=C/C(=O)O | – | – | 48 h | IC50 | > 500 µM
NC[C@@H]1O[C@H](O[C@H]2[C@@H](O)[C@H](O[C@@H]3[C@@H](O)[C@H](N)C[C@H](N)[C@H]3O[C@H]3O[C@H](CO)[C@@H](O)[C@H](O)[C@H]3N)O[C@@H]2CO)[C@H](N)[C@@H](O)[C@@H]1O | broth dilution | – | 72 h | MIC | 1 µg/mL
CCc1ccc(-c2c[nH]c(N)n2)cc1 | – | ATCC700084 MC^2155 | 48 h | MIC | 100 µM
CC(C)=CCC/C(C)=C/COCCNC1C2CC3CC(C2)CC1C3 (stereo not drawn) | – | – | 48 h | IC50 | ~9 µM
O=C(N/N=C/c1ccc([N+](=O)[O-])o1)c1ccc(O)cc1 | – | ATCC14468 | – | MIC90 | > 1000 µg/mL
CCCCCCCCCc1cn(CCN2CCN(C(=O)c3c(C)nc4sccn34)CC2)nn1 | – | – | 72 h | IC50 | 28.2 µM
ON=C1C2CC3CC(C2)CC1C3 | – | – | 48 h | IC50 | > 500 µM
CCCc1ccc(-c2c[nH]c(N)n2)cc1 | – | ATCC700084 MC^2155 | 48 h | MIC | 200 µM
Cc1nc2sc3ccccc3n2c1C(=O)N1CCN(Cc2cn(-c3ccc([N+](=O)[O-])cc3)nn2)CC1 | – | – | 72 h | IC50 | > 128 µM
